A short description of assay [1]: (§1) Cytotoxicity against human PC3 cells after 72 hrs by XTT assay. It is filed as functional, cell-based. The conditions noted are these: PC-3, 72 h. The method, boiled down: (§2)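 Compounds in DMSO (5-100 µg/ml, final DMSO <0.2%) were added for 72 h. XTT was then added (4 h, 37°C) and formazan read at 492 nm. IC50 is the 50% viability drop versus vehicle. Three experiments, five wells each, mean ± SEM.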
(Tetrazolium dyes change colour on reduction, which living cells bring about.)

Assay [2] relates to PC-3. The assay is described as §1. Format: functional, cell-based. The method, boiled down: as §2
Assay [3] can be described thus: (§3) Cytotoxicity against rat MAT-LyLu cells after 72 hrs by XTT assay. Format: functional, cell-based. The conditions noted are these: MAT-Ly-Lu. The method, boiled down:
as §2

Assay [4] deals with MAT-Ly-Lu. The description is as §3. It is filed as functional, cell-based. In outline:
as §2

Assay [5] concerns LNCaP. Put plainly: Cytotoxicity against human LNCAP cells after 72 hrs by XTT assay. It is filed as functional, cell-based. In outline:
as §2

Assay [6] is described as follows: Inhibition of clonogenic potential of rat MAT-LyLu cells grown on semi-soft agar medium assessed as colony formation at cytotoxic IC50 level incubated for 2 weeks post dose by crystal violet staining based light microscopy relative to control. Format: functional, MAT-Ly-Lu. More on the design: scale not given: the % may be the effect or the level left. The method, boiled down:
(§4)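 Cells (1×10^5) in RPMI with 20% FBS and 0.3% Noble agar were layered over a 0.6% agar/RPMI base, held 15 min at room temperature, then incubated 24 h at 37°C. Compound in 1 mL medium was added the next day. After 2 weeks, cells were stained with 0.01% crystal violet (18 h, 37°C). Colony number and relative size were scored by light microscopy against vehicle. Three independent experiments, mean ± SEM.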

Assay [7] in a line: Inhibition of clonogenic potential of human PC3 cells grown on semi-soft agar medium assessed as colony formation at cytotoxic IC50 level incubated for 2 weeks post dose by crystal violet staining based light microscopy relative to control. Format: functional, PC-3. More on the design: scale not given: the % may be the effect or the level left. In outline: as §4
Assay [8] can be described thus: Inhibition of clonogenic potential of rat MAT-LyLu cells grown on semi-soft agar medium assessed as relative colony size ratio at cytotoxic IC50 level incubated for 2 weeks post dose by crystal violet staining based light microscopy (reference value: 1 +/- 0.05). It is filed as functional, MAT-Ly-Lu. In outline:
as §4

Assay [9] concerns the target Matrix metalloproteinase-9 (Homo sapiens) (UniProt P14780). Put plainly: Inhibition of MMP9 in human PC3 cells assessed as reduction in MMP-mediated gelatinolytic activity at cytotoxic IC50 level incubated for 24 hrs by zymography. Format: cell-based. Conditions: PC-3. The method, boiled down: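 PC-3 cells at 80% confluence were washed with PBS and treated in serum-free medium (24 h, 37°C). Conditioned medium was mixed 0.75:0.25 with sample buffer lacking mercaptoethanol and run on 10% SDS gels copolymerized with gelatin (1 mg/mL). MMP-9 lysis zones were quantified as % activity relative to vehicle. Three experiments, mean ± SEM.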

A short description of assay [10]: Inhibition of clonogenic potential of human PC3 cells grown on semi-soft agar medium assessed as relative colony size ratio at cytotoxic IC50 level incubated for 2 weeks post dose by crystal violet staining based light microscopy (reference value: 1 +/- 0.3). It is filed as functional, PC-3. The method, boiled down:
as §4

Assay [11] deals with LNCaP. Briefly: Inhibition of clonogenic potential of human LNCAP cells grown on semi-soft agar medium assessed as colony formation at cytotoxic IC50 level incubated for 2 weeks post dose by crystal violet staining based light microscopy relative to control. More on the design: scale not given: the % may be the effect or the level left. Format: functional. The method, boiled down:
as §4

In assay [12] the test system is LNCaP. Put plainly: Inhibition of clonogenic potential of human LNCAP cells grown on semi-soft agar medium assessed as relative colony size ratio at cytotoxic IC50 level incubated for 2 weeks post dose by crystal violet staining based light microscopy (reference value: 1 +/- 0.3). Format: functional. In outline: as §4
For assay [13], the system named is LNCaP. Put plainly: Inhibition of cell invasion of human LNCAP cells pre-treated at cytotoxic IC50 level followed by further 18 hrs incubation by matrigel coated Boyden chamber assay. It is filed as functional, cell-based. In outline:
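LNCaP cells (1×10^5 cells/ml) were pretreated for 24 h, then seeded in serum-free medium onto a Matrigel-coated […] membrane over medium with 20% FBS (18 h, 37°C). Invaded cells were stained with calcein (4 µg/ml in HBSS, 1 h) and fluorescence read at 485/530 nm. Inhibition is relative to vehicle. Three independent experiments, mean ± SEM.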

Assay [14] concerns PC-3. Put plainly: Inhibition of EGF-induced cell migration of human PC3 cells at cytotoxic IC50 level incubated for 24 hrs in presence of EGF by light microscopy based wound healing assay. Format: functional. The method, boiled down:
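PC-3 cells (8×10^4 per well) were grown to confluence (48 h, 37°C) and the monolayer scratched with a pipette tip. After a PBS wash, compound in fresh medium was added with […] (1 pg/ml) for 24 h. Wound area was imaged at 0 and 24 h and expressed as % closure of the original wound. Three independent experiments, mean ± SEM.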

≈ marks a conversion by molar mass, not a printed value. Calls of active or inactive are those of the source. No cut-off for these calls is given here.

Chain of Matrix metalloproteinase-9 (Homo sapiens) (P14780 whole entry): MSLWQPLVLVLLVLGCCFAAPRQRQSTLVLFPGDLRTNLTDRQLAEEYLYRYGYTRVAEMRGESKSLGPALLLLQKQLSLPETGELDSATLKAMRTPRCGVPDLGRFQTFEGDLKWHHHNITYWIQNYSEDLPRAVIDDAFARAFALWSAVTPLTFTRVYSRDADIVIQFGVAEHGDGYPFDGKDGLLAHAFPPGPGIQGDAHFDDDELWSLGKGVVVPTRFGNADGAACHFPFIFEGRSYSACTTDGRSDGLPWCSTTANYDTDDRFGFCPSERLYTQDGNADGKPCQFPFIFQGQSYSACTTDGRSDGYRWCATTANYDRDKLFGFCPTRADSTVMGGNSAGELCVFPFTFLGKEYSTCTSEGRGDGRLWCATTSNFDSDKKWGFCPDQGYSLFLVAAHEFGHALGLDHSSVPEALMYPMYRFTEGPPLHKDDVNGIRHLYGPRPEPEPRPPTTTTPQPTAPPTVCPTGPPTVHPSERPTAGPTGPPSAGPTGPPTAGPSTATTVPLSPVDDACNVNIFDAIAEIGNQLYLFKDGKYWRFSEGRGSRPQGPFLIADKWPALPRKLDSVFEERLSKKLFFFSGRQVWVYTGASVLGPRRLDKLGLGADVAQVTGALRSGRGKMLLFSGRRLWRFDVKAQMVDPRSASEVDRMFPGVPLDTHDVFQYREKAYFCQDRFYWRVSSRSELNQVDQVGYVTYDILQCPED

For `O=C1CCCC2=C1[C@]1(O)C(=O)c3ccccc3[C@]1(O)N2c1ccc(Cl)cc1` (racemic), the IC50 in assay [1] is 67.9 µg/mL (≈ 178 µM); in assay [3], > 100 µg/mL; in assay [5] it was 79.2 µg/mL (≈ 207 µM). In addition, the inhibition result in assay [2], in [4] and in [5] was “Dose-dependent effect” each time.

As for `O=C1CCCC2=C1[C@]1(O)C(=O)c3ccccc3[C@]1(O)N2c1ccc(Cl)c(Cl)c1` (racemic), the IC50 in [1] worked out at 47.8 µg/mL (≈ 115 µM); in assay [3] it was 75.2 µg/mL (≈ 181 µM); in [5], 53.9 µg/mL (≈ 130 µM). Moreover, the inhibition entry in [2], in assay [4] and in assay [5] was “Dose-dependent effect” throughout.

Consider `CC1(C)CC(=O)C2=C(C1)N(c1ccc(Cl)cc1)[C@@]1(O)c3ccccc3C(=O)[C@@]21O` (racemic), for which the results for the IC50 in assay [1], in assay [3] and in assay [5] were 76.6 µg/mL (≈ 187 µM), > 100 µg/mL and 66.2 µg/mL (≈ 162 µM), respectively. Besides, the inhibition entry in [2], in assay [4] and in assay [5] was “Dose-dependent effect” each time.

For the molecule `Cc1cc(N)c2ccccc2[n+]1CCCCCCCCCC[n+]1c(C)cc(N)c2ccccc21` [DEQUALINIUM], the IC50 in [1] was found to be 24.6 µg/mL; in [3] it was 10.3 µg/mL; in [5], 4.94 µg/mL. For the same molecule, the inhibition result in assay [2], in [4] and in assay [5] was “Dose-dependent effect” in each case.

For `CC1(C)CC(=O)C2=C(C1)N(c1ccc(Cl)c(Cl)c1)[C@@]1(O)c3ccccc3C(=O)[C@@]21O` (racemic), the Activity in [6] is reported as 6.35%; in assay [7] it was 0%; in [11], 0%. Also, the 50% inhibitory concentration (IC50) in assay [1] amounted to 10.7 µg/mL (≈ 24.1 µM); in [3], 5.96 µg/mL (≈ 13.4 µM); in assay [5], 9.57 µg/mL (≈ 21.5 µM). Moreover, the inhibition result in assay [2], in assay [4] and in assay [5] was “Dose-dependent effect” each time. Further, the Ratio was found to be 0.16 in assay [8], 0 in [10] and 0 in assay [12]. Also, the inhibition result in assay [9], in assay [13] and in [14] was “Active” each time.

As for `COc1ccc(N2C3=C(C(=O)CCC3)[C@]3(O)C(=O)c4ccccc4[C@]23O)cc1` (racemic), the 50% inhibitory concentration (IC50) in assay [1], in assay [3] and in assay [5] was > 100 µg/mL each time.

`Cc1ccc(N2C3=C(C(=O)CC(C)(C)C3)[C@]3(O)C(=O)c4ccccc4[C@]23O)cc1C` (racemic): the 50% inhibitory concentration (IC50) in assay [1], in [3] and in [5] was > 100 µg/mL each time.

Regarding `COc1ccc(N2C3=C(C(=O)CCC3)[C@]3(O)C(=O)c4ccccc4[C@]23O)c(OC)c1` (racemic), the IC50 in [1], in assay [3] and in assay [5] was > 100 µg/mL throughout.

As for `Cc1cccc(N2C3=C(C(=O)CCC3)[C@]3(O)C(=O)c4ccccc4[C@]23O)c1` (racemic), the half-maximal inhibitory concentration (IC50) in [1], in [3] and in [5] was > 100 µg/mL throughout.

For the molecule `COc1ccc(OC)c(N2C3=C(C(=O)CCC3)[C@]3(O)C(=O)c4ccccc4[C@]23O)c1`, the IC50 in assay [1], in assay [3] and in assay [5] was > 100 µg/mL throughout.

Turning to `COc1cccc(N2C3=C(C(=O)CCC3)[C@]3(O)C(=O)c4ccccc4[C@]23O)c1` (racemic), the IC50 in assay [1], in assay [3] and in assay [5] was > 100 µg/mL throughout.

With `COc1ccc(N2C3=C(C(=O)CC(C)(C)C3)[C@]3(O)C(=O)c4ccccc4[C@]23O)cc1` (racemic), the 50% inhibitory concentration (IC50) in assay [1], in assay [3] and in assay [5] was > 100 µg/mL each time.

With `Cc1ccc(C)c(N2C3=C(C(=O)CCC3)[C@]3(O)C(=O)c4ccccc4[C@]23O)c1` (racemic), the half-inhibitory concentration (IC50) in assay [1], in [3] and in [5] was > 100 µg/mL each time.

For `Cc1ccc(N2C3=C(C(=O)CCC3)[C@]3(O)C(=O)c4ccccc4[C@]23O)cc1C` (racemic), the half-inhibitory concentration (IC50) in assay [1], in [3] and in [5] was > 100 µg/mL throughout.

As to `Cc1cc(C)cc(N2C3=C(C(=O)CCC3)[C@]3(O)C(=O)c4ccccc4[C@]23O)c1` (racemic), the IC50 in assay [1], in [3] and in assay [5] was > 100 µg/mL in each case.

On to `COc1ccc(N2C3=C(C(=O)CC(C)(C)C3)[C@]3(O)C(=O)c4ccccc4[C@]23O)cc1OC` (racemic), for which the IC50 in assay [1], in [3] and in assay [5] was > 100 µg/mL each time.

For `COc1cc(N2C3=C(C(=O)CCC3)[C@]3(O)C(=O)c4ccccc4[C@]23O)cc(OC)c1OC` (racemic), the IC50 in assay [1], in [3] and in [5] was > 100 µg/mL each time.

As usually defined, the IC50 is the concentration that gives 50% inhibition.

Values taken from ChEMBL document CHEMBL3414540, “Synthesis, crystal structure and effect of indeno[1,2-b]indole derivatives on prostate cancer in vitro. Potential effect against MMP-9” (Eur J Med Chem, 2015).
